Test results: ChEMBL document CHEMBL3259792 (Eur J Med Chem, 2014)

Columns and labels:
[1] = Cytotoxicity against human MT4 cells assessed as cell viability by MTT assay; format: cell-based
In short: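 Mock-infected MT-4 cells exposed to a range of compound concentrations. Viable cells measured by MTT colorimetry at day 5. CC₅₀ = concentration causing 50% death of non-infected cells. Means of two to three independent experiments, each in triplicate.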

[2] = system: Human immunodeficiency virus 1; assay: Antiviral activity against HIV1 NL4.3 infected in human MT4 cells assessed as inhibition of virus-induced cell death measured after 5 days of infection by MTT method; format: functional, organism-based; conditions: Human immunodeficiency virus 1, NL4.3, MT4, 120 h
In short: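 Lymphoid MT-4 cells (NIH AIDS Reagent Program) infected with HIV-1 NL4-3 in the presence of varying compound concentrations. On day 5 post-infection, viable cells were counted by MTT tetrazolium colorimetry. EC₅₀ = concentration inhibiting virus-induced cell death by 50%. Means of two to three independent experiments, each in triplicate.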

[3] = Selectivity index, ratio of CC50 for human MT4 cells to EC50 for HIV1 NL4.3 infected in human MT4 cells; format: toxicity, cell-based; conditions: read-out: Ratio CC50/EC50
In short: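 Ratio CC₅₀/EC₅₀. CC₅₀ is from mock-infected MT-4 cells and EC₅₀ from HIV-1 NL4-3-infected MT-4 cells, both read by MTT at day 5 post-infection.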

[4] = system: Human immunodeficiency virus 1; assay: Antiviral activity against HIV1 3B infected in human CEM cells assessed as protection of cells monitored by giant cell formation by microscopy; format: functional, organism-based; conditions: Human immunodeficiency virus 1, 3B, CCRF-CEM
In short: (§1)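 Human CEM cultures (~3 × 10⁵ cells/mL) infected with ~100 CCID₅₀ per mL of HIV-1 IIIB or HIV-2 ROD, seeded with serial compound dilutions. Incubated 4 days at 37 °C; syncytium (giant cell) formation scored by microscopy. EC₅₀ = concentration protecting cells from viral cytopathicity by 50%. Means of two to three independent experiments, each in triplicate.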

[5] = system: Human immunodeficiency virus 2; assay: Antiviral activity against HIV-2 ROD infected in human CEM cells assessed as protection of cells monitored by giant cell formation by microscopy; format: functional, organism-based; conditions: Human immunodeficiency virus 2, ISOLATE ROD, CCRF-CEM; in short: as §1
[6] = system: Human immunodeficiency virus 1; assay: Antiviral activity against HIV1 harboring reverse transcriptase K103N mutant infected in human MT4 cells assessed as inhibition of virus-induced cell death measured after 5 days of infection by MTT method; format: functional, organism-based; conditions: Human immunodeficiency virus 1, MT4, 120 h
In short: (§2)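 MT-4 cells infected with the named NNRTI-resistant HIV-1 RT mutant strain, in the presence of a range of compound concentrations. Viable cells counted at day 5 post-infection by tetrazolium (MTT) colorimetry. […] Mean of 2–3 independent experiments, each in triplicate.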

[7] = system: Human immunodeficiency virus 1; assay: Antiviral activity against HIV1 harboring reverse transcriptase Y181C mutant infected in human MT4 cells assessed as inhibition of virus-induced cell death measured after 5 days of infection by MTT method; format: functional, organism-based; conditions: Human immunodeficiency virus 1, MT4, 120 h; in short: as §2
[8] = system: Human immunodeficiency virus 1; assay: Antiviral activity against HIV1 harboring reverse transcriptase […] mutant infected in human MT4 cells assessed as inhibition of virus-induced cell death measured after 5 days of infection by MTT method; format: functional, organism-based; conditions: Human immunodeficiency virus 1, MT4, 120 h; in short: as §2
[9] = system: Human immunodeficiency virus 1; assay: Antiviral activity against HIV1 harboring reverse transcriptase K103N/Y181C double mutant infected in human MT4 cells assessed as inhibition of virus-induced cell death measured after 5 days of infection by MTT method; format: functional, organism-based; conditions: Human immunodeficiency virus 1, MT4, 120 h; in short: as §2
[10] = system: Human immunodeficiency virus 1; assay: Ratio of EC50 for HIV1 harboring reverse transcriptase K103N/Y181C double mutant to EC50 for wild type HIV1 NL4.3; format: functional
In short: (§3)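 Fold change is the EC50 against the named mutant strain divided by the EC50 against wild-type HIV-1 NL4-3. […] Means of 2–3 independent experiments in triplicate.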

[11] = system: Human immunodeficiency virus 1; assay: Ratio of EC50 for HIV1 harboring reverse transcriptase K103N mutant to EC50 for wild type HIV1 NL4.3; format: functional; in short: as §3
[12] = system: Human immunodeficiency virus 1; assay: Ratio of EC50 for HIV1 harboring reverse transcriptase Y181C mutant to EC50 for wild type HIV1 NL4.3; format: functional; in short: as §3
[13] = system: Human immunodeficiency virus 1; assay: Ratio of EC50 for HIV1 harboring reverse transcriptase […] mutant to EC50 for wild type HIV1 NL4.3; format: functional; in short: as §3
[14] = molecular target: T1, Human immunodeficiency virus type 1 reverse transcriptase (Human immunodeficiency virus 1, UniProt Q72547); assay: Inhibition of HIV1 wild-type reverse transcriptase using [3H]dTTP by scintillation counting
[15] = molecular target: Human immunodeficiency virus type 1 reverse transcriptase (Human immunodeficiency virus 1, UniProt Q72547, K103N); assay: Inhibition of HIV1 wild-type reverse transcriptase K103N mutant using [3H]dTTP by scintillation counting
[16] = molecular target: T1, Human immunodeficiency virus type 1 reverse transcriptase; assay: Inhibition of HIV1 wild-type reverse transcriptase Y181I/Y181C mutant using [3H]dTTP by scintillation counting
[17] = molecular target: Human immunodeficiency virus type 1 reverse transcriptase (Human immunodeficiency virus 1, UniProt Q72547, L100I); assay: Inhibition of HIV1 wild-type reverse transcriptase L100I mutant using [3H]dTTP by scintillation counting
In short: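 RNA-dependent DNA polymerase activity of recombinant RT (2–4 nM) on poly(rA)/oligo(dT) 10:1 with [3H]dTTP (1 Ci/mmol). Incubation at 37 °C. Acid-insoluble radioactivity collected on GF/C filters after 5% cold TCA, counted by scintillation.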

[18] = system: Human immunodeficiency virus 1; assay: Ratio of efavirenz EC50 to compound EC50 for HIV1 harboring reverse transcriptase L100I mutant infected in human MT4 cells; format: functional
[19] = system: Human immunodeficiency virus 1; assay: Ratio of efavirenz EC50 to compound EC50 for HIV1 harboring reverse transcriptase K103N mutant infected in human MT4 cells; format: functional
[20] = system: Human immunodeficiency virus 1; assay: Ratio of AZT EC50 to compound EC50 for HIV1 harboring reverse transcriptase K103N mutant infected in human MT4 cells; format: functional
[21] = system: Human immunodeficiency virus 1; assay: Ratio of efavirenz EC50 to compound EC50 for HIV1 harboring reverse transcriptase Y181C mutant infected in human MT4 cells; format: functional
[22] = system: Human immunodeficiency virus 1; assay: Antiviral activity against HIV1 harboring reverse transcriptase Y188L mutant infected in human MT4 cells assessed as inhibition of virus-induced cell death measured after 5 days of infection by MTT method; format: functional, organism-based; conditions: Human immunodeficiency virus 1, MT4, 120 h; in short: as §2
[23] = system: Human immunodeficiency virus 1; assay: Ratio of EC50 for HIV1 harboring reverse transcriptase Y188L mutant to EC50 for wild type HIV1 NL4.3; format: functional; in short: as §3
[24] = system: Human immunodeficiency virus 1; assay: Ratio of efavirenz EC50 to compound EC50 for HIV1 harboring reverse transcriptase Y188L mutant infected in human MT4 cells; format: functional

SMILES | CC50 [1] [nM] | EC50 [2] [nM] | selectivity ratio [3] | EC50 [4] [nM] | EC50 [5] [nM] | EC50 [6] [nM] | EC50 [7] [nM] | EC50 [8] [nM] | EC50 [9] [nM] | Ratio EC50 [10] | Ratio EC50 [11] | Ratio EC50 [12] | Ratio EC50 [13] | IC50 [14] [nM] | IC50 [15] [nM] | IC50 [16] [nM] | IC50 [17] [nM] | Ratio EC50 [18] | Ratio EC50 [19] | Ratio EC50 [20] | further results
Cc1cc(C)cc(S(=O)(=O)c2c(C(=O)NCc3ccccc3F)[nH]c3ccc(Cl)cc23)c1 | > 53100 | 0.68 | > 78100 | 3.6 | > 2000 | 7.8 | 220 | 5.4 | 2140 | 3153 | 11.5 | 324 | 7.9 | 180 | 100 | > 20000 | 70 | 10 | – | – | –
Cc1cc(C)cc(S(=O)(=O)c2c(C(=O)NCc3cccc(F)c3)[nH]c3ccc(Cl)cc23)c1 | > 53100 | 0.68 | > 78100 | 4.3 | > 10000 | 4.4 | 4.3 | 5 | 13900 | 20391 | 6.5 | 6.3 | 7.4 | 70 | 160 | > 20000 | 40 | 10 | >546 | > 3 | Ratio EC50 [21]: 37
Cc1cc(C)cc(S(=O)(=O)c2c(C(=O)NCc3ccc(F)cc3)[nH]c3ccc(Cl)cc23)c1 | > 53100 | 1.1 | > 48300 | 5.3 | > 10000 | 16 | 160 | 5.9 | 50300 | 45750 | 14.5 | 145 | 5.4 | 26 | 24 | > 20000 | 30 | 10 | – | – | –
Cc1cc(C)cc(S(=O)(=O)c2c(C(=O)NCc3ccccc3[N+](=O)[O-])[nH]c3ccc(Cl)cc23)c1 | > 50200 | 0.8 | > 62800 | – | – | 6 | 16 | – | 1870 | 2335 | 7.5 | 20 | – | 23 | 23 | > 20000 | – | – | – | – | EC50 [22]: 281 nM; Ratio EC50 [23]: 351; Ratio EC50 [24]: 2.7
Cc1cc(C)cc(S(=O)(=O)c2c(C(=O)NCc3ccc(N)cc3)[nH]c3ccc(Cl)cc23)c1 | 6370 | 0.21 | – | – | – | 4.2 | 11 | – | 598 | 2847 | 20 | 52 | – | 7.7 | 34 | 201 | – | – | > 546 | >3 | EC50 [22]: 491 nM; Ratio EC50 [23]: 2338; Ratio EC50 [24]: 1.5
